Data set [1] deals with Enterococcus faecalis. The data set can be described thus: Antibacterial activity against Enterococcus faecalis infected in Caenorhabditis elegans assessed as organism survival at 8.6 uM. The format is functional, organism-based. The method in brief:
(§1)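 Gravid glp-4(bn2) sek-1(km4) adults were bleached for eggs, hatched at 15°C for 2 days, then grown on E. coli HB101 at 25°C for 52 h. Sterile adults were infected on E. faecalis MMH594 lawns (kanamycin 80 μg/ml) for 15 h at 15°C. Worms were sorted 15 per well into 20% BHI, 60% M9, kanamycin, nystatin and 1% DMSO, then kept 5 days at 26.3°C. Survival was scored from bright-field images, with median survival (LT50) as the read-out.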

Data set [2] concerns the target T1, Quinolone resistance protein NorA (Staphylococcus aureus) (UniProt P0A0J7).
T1 sequence (whole entry): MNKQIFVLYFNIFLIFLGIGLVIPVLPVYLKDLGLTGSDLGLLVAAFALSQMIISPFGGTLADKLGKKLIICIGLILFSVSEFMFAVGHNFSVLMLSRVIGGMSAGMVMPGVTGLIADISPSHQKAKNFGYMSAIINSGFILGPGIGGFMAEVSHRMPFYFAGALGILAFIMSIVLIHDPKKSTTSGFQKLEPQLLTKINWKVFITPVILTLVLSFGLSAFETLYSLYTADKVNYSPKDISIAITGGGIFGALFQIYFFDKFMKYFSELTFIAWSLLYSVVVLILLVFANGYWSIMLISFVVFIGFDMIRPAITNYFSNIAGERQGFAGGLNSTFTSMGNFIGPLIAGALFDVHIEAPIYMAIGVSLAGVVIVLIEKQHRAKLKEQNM
The data set can be described thus: Inhibition of NorA in Staphylococcus aureus 8325-4 assessed as assessed as accumulation of compound at 3 uM by fluorescence assay. The method in brief: (§2)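 S. aureus was grown at 37°C to OD600 1.5, washed, then energised for 1 h at 37°C in PBS with 10 mM dextrose. Cells were diluted to OD ~0.3 in PBS, and compounds (berberine ± INF55, or hybrids) were added at 3 μM each. DNA-binding fluorescence increase was followed at ex 355/em 517 nm, in arbitrary units, with background subtracted. At least three independent experiments.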

Data set [3] relates to Staphylococcus aureus. The data set can be described thus: Antibacterial activity against Staphylococcus aureus K2378 overexpressing NorA after 18 hrs by two fold serial dilution method. The data set is classed as functional. Conditions: K2378, 18 h. The method in brief:
(§3)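 Broth inoculated at 10⁵ cells/ml and serial 2-fold compound dilutions, run in triplicate. Incubated 18 h at 37°C, with growth read as absorbance at 600 nm. MIC is the lowest concentration giving complete growth inhibition.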

Data set [4] concerns the target T1, Quinolone resistance protein NorA (Staphylococcus aureus). Description: Inhibition of NorA in Staphylococcus aureus K2378 overexpressing NorA assessed as accumulation of compound at 3 uM by fluorescence assay. The method in brief:
as §2

Data set [5] shares this target. Description: Inhibition of NorA in Staphylococcus aureus 8325-4 assessed as decrease in Berberine MIC.
The test system of data set [6] is Staphylococcus aureus. The data set can be described thus: Antibacterial activity against NorA-deficient Staphylococcus aureus K1758 after 18 hrs by two fold serial dilution method in presence of INF55. The data set is classed as functional, organism-based.
Data set [7] concerns Staphylococcus aureus. The data set can be described thus: Cellular uptake in NorA-deficient Staphylococcus aureus K1758 assessed as accumulation of compound at 3 uM by fluorescence assay. The data set is classed as ADME, organism-based. To be noted: in vivo. The method in brief:
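K1758 (ΔnorA) cells grown at 37°C to OD600 1.5, washed twice in PBS, then energized 1 h at 37°C with aeration in PBS plus 10 mM dextrose at OD ~0.8. Cells washed again and diluted to OD ~0.3 in PBS. Compound added at 3 μM. DNA-binding fluorescence read at ex 355/em 517 nm, cell-free background subtracted, arbitrary units; ≥3 independent experiments.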

The target of data set [8] is T1, Quinolone resistance protein NorA (Staphylococcus aureus). The data set can be described thus: Inhibition of NorA in Staphylococcus aureus K2378 overexpressing NorA assessed as accumulation of Berberine at 3 uM by fluorescence assay in presence of INF55. The method in brief: as §2
The target is the same in data set [9]. Description: Inhibition of NorA in Staphylococcus aureus 8325-4 assessed as accumulation of compound at 3 uM by fluorescence assay. The method in brief:
as §2

For data set [10] the target is unchanged. Description: Inhibition of NorA in Staphylococcus aureus 8325-4 assessed as accumulation of Berberine at 3 uM by fluorescence assay in presence of INF55. The method in brief: as §2
Data set [11] has the same target. Description: Inhibition of NorA in Staphylococcus aureus K2378 overexpressing NorA assessed as decrease in Berberine MIC.
The test system of data set [12] is Staphylococcus aureus. Description: Antibacterial activity against wild-type Staphylococcus aureus 8325-4 after 18 hrs by two fold serial dilution method. The format is functional. Conditions: 8325-4, 18 h. The method in brief:
as §3

For data set [13], the system named is Staphylococcus aureus. Description: Antibacterial activity against NorA-deficient Staphylococcus aureus K1758 after 18 hrs by two fold serial dilution method. The format is functional. To be noted: K1758, 18 h. The method in brief:
as §3

For data set [14], the target named is T1, Quinolone resistance protein NorA (Staphylococcus aureus). Description: Inhibition of NorA in Staphylococcus aureus K2378 overexpressing NorA assessed as ethidium bromide uptake at 3 uM by fluorescence assay in presence of INF55. The method in brief: (§4)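 S. aureus was grown at 37°C to OD600 1.5, washed in PBS, then energised for 1 h at 37°C in PBS with 10 mM dextrose (OD ~0.8). Cells were washed and diluted to OD ~0.3 in PBS. Hybrid or INF55 was added before ethidium bromide, all at 3 μM. Fluorescence was read at ex 530/em 600 nm, with cell-free compound background subtracted. At least triplicate.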

The target is the same in data set [15]. Description: Inhibition of NorA in Staphylococcus aureus 8325-4 assessed as increase in ethidium bromide uptake at 3 uM by fluorescence assay in presence of INF55. The method in brief:
as §4

Data set [16] shares this target. The data set can be described thus: Inhibition of NorA in Staphylococcus aureus K2378 overexpressing NorA assessed as increase in ethidium bromide uptake at 3 uM by fluorescence assay in presence of INF55. The method in brief:
as §4

For data set [17] the target is unchanged. Description: Inhibition of NorA in Staphylococcus aureus 8325-4 assessed as ethidium bromide uptake at 3 uM by fluorescence assay. The method in brief: as §4
For data set [18] the target is unchanged. Description: Inhibition of NorA in Staphylococcus aureus K2378 overexpressing NorA assessed as ethidium bromide uptake at 3 uM by fluorescence assay. The method in brief:
as §4

The subject of data set [19] is Enterococcus faecalis. The data set can be described thus: Antibacterial activity against Enterococcus faecalis infected in Caenorhabditis elegans assessed as organism survival at 20 uM. The data set is classed as functional, organism-based. The method in brief: as §1
For data set [20], the system named is Staphylococcus aureus. The data set can be described thus: Increase in ethidium bromide uptake in NorA-deficient Staphylococcus aureus K1758 at 3 uM by fluorescence assay in presence of INF55. The data set is classed as functional, organism-based. The method in brief: as §4
The test system of data set [21] is Staphylococcus aureus. Description: Increase in ethidium bromide uptake in NorA-deficient Staphylococcus aureus K1758 at 3 uM by fluorescence assay. The data set is classed as functional, organism-based. The method in brief:
as §4

Active and inactive are the calls of the source.

The term MIC denotes the smallest concentration in the dilution series that meets the test's criterion for growth inhibition.

`CN[C@H](CC(C)C)C(=O)N[C@H]1C(=O)N[C@@H](CC(N)=O)C(=O)N[C@H]2C(=O)N[C@H]3C(=O)N[C@H](C(=O)N[C@H](C(=O)O)c4cc(O)cc(O)c4-c4cc3ccc4O)[C@H](O)c3ccc(c(Cl)c3)Oc3cc2cc(c3O[C@@H]2O[C@H](CO)[C@@H](O)[C@H](O)[C@H]2O[C@H]2C[C@](C)(N)[C@H](O)[C@H](C)O2)Oc2ccc(cc2Cl)[C@H]1O`: the result in the data set with Enterococcus faecalis [1] was Active.

Consider `COc1ccc2cc3[n+](cc2c1OC)CCc1cc2c(cc1-3)OCO2.[Cl-]` [BERBERINE CHLORIDE], for which the inhibition entry in data set [2], in [8] and in data set [10] was “Active” throughout. The MIC in the data set with Staphylococcus aureus [3] was more than 650 µM; against Staphylococcus aureus [12] it was 325 µM; with Staphylococcus aureus [13] it was 40 µM. The inhibition entry in [4] and in data set [9] was “inactive” throughout. The result (in data set [5]; in the data set with Staphylococcus aureus [6]; in data set [11]) was Active. Also, in the data set on Staphylococcus aureus [7], the Drug uptake entry is recorded as “Active”.

In the case of `COc1ccc2c(Cc3ccc(-c4cc5cc([N+](=O)[O-])ccc5[nH]4)cc3)c3[n+](cc2c1OC)CCc1cc2c(cc1-3)OCO2`, the MIC against Staphylococcus aureus [3] was 40.2 µM; in the data set on Staphylococcus aureus [12] it was 40.2 µM; against Staphylococcus aureus [13] it was 20.1 µM. For the same compound, the inhibition result in data set [14] was “inactive”. For the same compound, the inhibition result in data set [15], in data set [16], in [17] and in data set [18] was “Active” throughout. The outcome in the data set on Enterococcus faecalis [19], in the data set on Staphylococcus aureus [20] and in the data set with Staphylococcus aureus [21] was Active.

Turning to `COc1ccc2c(Cc3ccccc3-c3cc4cc([N+](=O)[O-])ccc4[nH]3)c3[n+](cc2c1OC)CCc1cc2c(cc1-3)OCO2`, the results for the MIC with Staphylococcus aureus [3], against Staphylococcus aureus [12] and with Staphylococcus aureus [13] were 18.8 µM, 9.4 µM and 9.4 µM, respectively.

In the case of `COc1ccc2c(Cc3cccc(-c4cc5cc([N+](=O)[O-])ccc5[nH]4)c3)c3[n+](cc2c1OC)CCc1cc2c(cc1-3)OCO2`, the MIC against Staphylococcus aureus [3], against Staphylococcus aureus [12] and in the data set with Staphylococcus aureus [13] was 20.1 µM each time. In addition, the inhibition entry in data set [14] was “inactive”. In addition, the inhibition result in data set [15], in data set [16], in [17] and in data set [18] was “Active” each time. Also, the result in the data set with Enterococcus faecalis [19], in the data set with Staphylococcus aureus [20] and in the data set on Staphylococcus aureus [21] was Active.

For the origin of these results see ChEMBL document CHEMBL1629702, “Berberine-INF55 (5-nitro-2-phenylindole) hybrid antimicrobials: effects of varying the relative orientation of the berberine and INF55 components” (Antimicrob Agents Chemother, 2010).
